Experimental data: PubChem BioAssay AID540281 (Sanford-Burnham Center for Chemical Genomics, 2011)
Values joined by “and” are separate entries in the source; they are usually repeats but may differ in a detail not shown here. Equal values may be shown once. Among all 2,500 compounds or so, about 1,500 (60%) were called active.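 The calls were made as follows: active = inhibition of at least 30% at 20 µM; inactive = the rest.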 So high a share suggests a set chosen from earlier hits. Not all results are given here.

target: Carboxy-terminal domain RNA polymerase II polypeptide A small phosphatase 1 (Homo sapiens) (UniProt Q9GZU7); test: SCP1 dephosphorylation blockade at one dose – biochemical, colorimetric, single concentration, confirmation (AID 540281); settings: recombinant SCP-1 catalytic domain, phosphate release, malachite green absorbance; at 20 µM; hits give high values;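 also: plate controls were DMSO with enzyme for no effect and buffer wells lacking enzyme for full effect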
How it was run: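 Assay system: SCP-1 enzyme, residues 76-261 / Medium: Tris acetate buffer pH 5.5 with 10 mM MgCl2 and Tween-20 / Also added: Phospho-17-mer peptide substrate / Compound: one dose, 20 µM final, 1.0% DMSO / Timing: 45 min phosphatase reaction at RT / Technique: Phosphate-release colorimetry, 630 nm absorbance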

Carboxy-terminal domain RNA polymerase II polypeptide A small phosphatase 1 (Homo sapiens), sequence (Q9GZU7 76-261 limits assumed): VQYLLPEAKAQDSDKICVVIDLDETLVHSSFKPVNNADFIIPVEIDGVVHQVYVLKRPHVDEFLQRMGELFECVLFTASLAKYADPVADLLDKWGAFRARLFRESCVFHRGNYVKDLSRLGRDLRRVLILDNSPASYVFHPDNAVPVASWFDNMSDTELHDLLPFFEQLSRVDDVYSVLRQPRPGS

inhibition, inactive:
COC(=O)c1ccc(-c2c(-c3ccccc3)ncc3cc(OC)c(OC)cc23)cc1 -1.8%
Cc1ccc(S(=O)(=O)Nc2ccc3c(c2)C(=O)N([C@H](C)CO)C[C@@H](C)[C@@H](CN(C)C(=O)Nc2cccc4ccccc24)O3)cc1 5.11%
O=[N+]([O-])c1cc(S(=O)(=O)Nc2cccc(Cl)c2)ccc1N=Nc1c(O)[nH]c2ccccc12 8.78%
COc1ccc(OC)c(NC(=O)CSc2nc(-c3ccccc3)cc(=O)[nH]2)c1 -9.58%
COc1cc(SC)ccc1C(=O)NNC(=O)C1COc2ccccc2O1 (stereo not drawn) 5.11%
O=C(Nc1cccc(F)c1)[C@@H]1CCCN1 0.82%
O=C(COC(=O)/C=C/c1ccc(Br)o1)Nc1cccc(S(=O)(=O)N2CCOCC2)c1 16.4%
CC1=NNC(=O)C1CCC(=O)N/N=C\c1cccc(Cl)c1 (stereo not drawn) -18.8%
Cc1ccc(S(=O)(=O)Nc2nc(C)cc(-n3nc(C)cc3C)n2)cc1 -2.85%
CN(CC(=O)Nc1cccc(F)c1)C(=O)C1CC(=O)N(CCc2ccccc2)C1 (stereo not drawn) -11.8%
COc1ccc2[nH]c3c(C)c4cc[n+](C)cc4c(C)c3c2c1 -2.43%
O=C1CCC(CCC(=O)N2CCCC(C(=O)c3ccc(Cl)cc3)C2)=NN1 (stereo not drawn) -8.97%
Cc1ccc(N=Cc2c(O)n(-c3nccs3)c(=O)c3ccccc23)c(C)c1 -12.9%
COc1cccc2sc(N(CCCN(C)C)C(=O)C(c3ccccc3)c3ccccc3)nc12 -18.8%
Cn1c(N)c(C(=O)COC(=O)c2ccc3ccccc3c2)c(=O)n(C)c1=O -18.1%
CC(NC(=O)CC1SC(N)=NC1=O)c1ccccc1 (stereo not drawn) -28.8%
CCOC(=O)C1CCCN(C(=O)CN(c2ccc(OC)cc2)S(=O)(=O)c2c(C)noc2C)C1 (stereo not drawn) -13.6%
CC(=O)Nc1ccccc1Sc1ccc2c3c(cccc13)C(=O)N(c1ccc(C)cc1)C2=O 0.82%
COC(=O)c1ccccc1NC(=O)C1(S(=O)(=O)c2ccc(Cl)cc2)CC1 -25%
CCC(=O)Nc1ccccc1N1CCN(S(C)(=O)=O)CC1 -7.14%
COc1cccc(CC(=O)OCC(=O)NCc2ccc3c(c2)OCO3)c1 -5.6%
COc1cccc(CNS(=O)(=O)c2csc(C(N)=O)c2)c1 -12.2%
CC(C)c1ccc(NC(=S)NNc2ccc(Cl)c(C(=O)O)c2)cc1 4.8%
CCCCSc1nnc(-c2ccc(C)cc2)o1 -16.3%
CCOc1ccc2nc(N(CCCN(C)C)C(=O)c3ccc(C(=O)c4ccccc4)cc3)sc2c1 -4.94%
NC(=O)NC(=O)CSc1nc2cc([N+](=O)[O-])ccc2n1-c1cccc(C(F)(F)F)c1 -1.8%
N#Cc1ccc(C(=O)Nc2cccc3cccnc23)c(F)c1 3.88%
COc1cc(Cl)cc(C2NC(=O)NC(C)=C2C(=O)NCc2ccccc2)c1O (stereo not drawn) -19.7% and -13.7%
COc1cc(/C=C/C2=CC(C)(C)NC(=S)N2)cc(OC)c1OC -11.8%
Cc1ccc(C2(C)NC(=O)N(CC(=O)Nc3ccccc3C(=O)N3CCCCC3)C2=O)cc1 (stereo not drawn) -13.7%
O=C(CN1CCN(c2ccc(Cl)cc2)CC1)c1ccccc1 -15.3%
CC(=O)Nc1ccc(N2C(=O)CCC2=O)cc1C -5.6%
O=C(c1ccc2c(c1)OCO2)N1CCNc2ccccc2C1 -27.2%
COc1ccc(NC(=O)N(C)C[C@H]2Oc3ccc(NC(=O)C4CC4)cc3C(=O)N([C@H](C)CO)C[C@@H]2C)cc1 2.35%
COC(=O)C[n+]1cccc2ccccc21 21%
COc1ccc(N2CCN(C(=O)CSc3nc4cc(OC)c(OC)cc4cc3C#N)CC2)cc1 25.3%
O=C(CNC(=O)C(c1ccccc1)c1ccccc1)N/N=C\c1ccc2c(c1)OCO2 -8.05%
N#CC1=C(SCc2ccccc2)NC(=O)C(C#N)C12CCCC2 (stereo not drawn) 9.2%

inhibition, active:
CO/N=C(\C(=O)N[C@@H]1C(=O)N2C(C(=O)O)=C(COC(C)=O)CS[C@H]12)c1csc(N)n1 (stereo in doubt) 43.7%
COc1ccc(Cl)cc1NC(=O)CCS(=O)(=O)c1ccc(Br)cc1 62.9%
CCOc1ccccc1/C=c1\sc2nc(-c3ccco3)nn2c1=O 61%
COc1ccc(OCC(=O)NNC(=O)c2ccc(-c3ccccc3)cc2)cc1 67.5%
C[C@H](CO)N1C[C@H](C)[C@H](CN(C)C(=O)Nc2ccc(C(F)(F)F)cc2)Oc2c(NC(=O)c3ccncc3)cccc2C1=O 44.3%
O=C(c1cc2c(s1)CCC2)N1CCN(c2ccccc2)CC1 31.4%
CC[n+]1c(C)n(-c2ccccc2)c2ccc(NC(C)=O)cc21 85.8%
O=c1[nH]n(-c2ccc([N+](=O)[O-])cc2)c(=O)c2ccccc12 46.7%
CS(=O)(=O)C1=NN2C(=N)/C(=C\c3ccc(OCCOc4ccccc4)cc3)C(=O)N=C2S1 72%
O=C(c1ccc(CS(=O)(=O)c2ccccc2)o1)N1CCN(c2ccccc2)CC1 59.1%
CC1CCN(c2ccc(S(=O)(=O)Nc3cc(C(=O)O)cc(C(=O)O)c3)cc2[N+](=O)[O-])CC1 51.3%
O=C(NNC(=O)c1ccc2ccccc2c1)c1ccc(Cl)cc1 57.2%
Cc1ccc(CCCOC(=O)C[N+]2(C)CCCC2)cc1 78.5%
C[n+]1ccc(C(=O)NCc2ccccc2)cc1 80.1%
COc1ccc(Cl)cc1C=CC=NNC(=O)c1ccncc1 38.5%
Cc1oc2c(C)c3oc(=O)c(CC(=O)N[C@@H](CC(C)C)C(=O)N[C@@H](Cc4ccccc4)C(=O)O)c(C)c3cc2c1C 80.1%
Cc1c(Cl)cnc(NC(=O)COC(=O)c2ccc(S(=O)(=O)NCc3ccco3)cc2)c1Cl 67%
Cc1ccc(NC(=O)COc2ccc(/C=N\NC(=O)c3cccnc3)cc2)cc1C 81%
O=C(Nc1cccc(F)c1)c1cc(-c2ccco2)nc2ccccc12 50.4%
O=C(COC(=O)CCC(=O)c1cccs1)NCc1ccco1 75.5%
CC(C)CCOc1ccc(C(=O)C[N+]2(C)CCOCC2)cc1 98.7%
CCOC(=O)C1=C(C)c2ccccc2OC1(C)C(=O)OCC (stereo not drawn) 39.1%
COc1cccc2cc(-c3cc(=O)oc4cc(C)c(O)cc34)oc12 57.7%
Cc1ccc(CCNC(=O)c2ccc3nc4ccccc4c(=O)n3c2)cc1 41.5%
COc1cccc(NC(C)=[N+](C)CCNS(=O)(=O)c2ccc(Cl)cc2)c1 92.4%
Cc1ccc(C(=O)NNC(=O)c2cc3cc4ccccc4nc3s2)cc1 61%
O=C(Nc1cc(S(=O)(=O)N2CCCCC2)ccc1Cl)C1COc2ccccc2O1 (stereo not drawn) 65.1%
Nn1cnnc1N/N=C/c1cc([N+](=O)[O-])c(Cl)cc1Cl 86.2%
O=C1NN(c2ccccc2)C(=O)/C1=C/c1ccc(-c2cccc(C(=O)O)c2)o1 72.6%
COc1ccc(S(=O)(=O)c2c[nH]c(=S)[nH]c2=O)cc1Cl 40.6%
O=C(COC(=O)c1ccc(F)cc1F)Nc1ncccn1 52.5%
O=C(COC(=O)c1cnc(Cl)c(Cl)c1)NCc1ccco1 44.4%
Cc1ccc(Cc2nnc(SCC(=O)Nc3ccc(C)cc3C)[nH]c2=O)cc1 39.7%
N#Cc1c(-c2cccs2)nc(SCC(=O)c2ccc(Br)cc2)[nH]c1=O 78.5%
Cc1nn(-c2cc(Cl)ccc2N)c(=O)c2ccccc12 32.6%
Cc1c(CCC(=O)O)c(=O)oc2cc(OCc3ccc(Br)cc3)ccc12 38.7%
Cc1cc(C(=O)OCC(=O)NCc2ccco2)c(C)n1-c1ccccc1 67.3%
CCCc1nc(-c2cc3cc(C)ccc3[nH]c2=O)no1 84.7%
CCc1ccc(NC(=O)CS(=O)CC(=O)NCCCc2ccccc2)cc1 (stereo not drawn) 93.8%
Cc1ccc(/C=C/C(=O)Nc2ccc([N+](=O)[O-])c(NC(=O)/C=C/c3ccc(C)o3)c2)o1 66.7%
O=C(O)c1ccc(N/N=C/c2ccc3ncccc3c2)cc1 39.7%
O=C(N/N=C/c1ccco1)c1ccc(C(=O)N/N=C/c2ccco2)o1 56.8%
CN(c1ccccc1)S(=O)(=O)c1ccc(Cl)c(C(=O)OCC(=O)NCc2ccco2)c1 56.5%
O=C(COc1ccc(-n2cnnn2)cc1)Nc1ccccc1Cl 56.8%
Cc1nnc(SCC(=O)Nc2ccc(S(=O)(=O)Nc3ccc(Cl)nn3)cc2)s1 58.2%
O=S(=O)(Nc1ccccc1Cl)c1cccc2nsnc12 48.1%
COCCCn1c(Cc2csc(Nc3cccc(Cl)c3)n2)nnc1SCC(=O)OC1CCCCC1 59.1%
O=C(Nc1cccnc1)c1cc2cc(Br)ccc2oc1=O 68.8%
Cc1ccn2c(=O)nc(SCC(=O)NCc3ccc4c(c3)OCO4)nc2c1 57.6%
O=C(COC(=O)c1ccccc1O)NCc1ccco1 59.3%
Cc1c(CCC(=O)O)c(=O)oc2c(C)c(OCc3ccccc3Cl)ccc12 58.5%
C[N+](C)(C)CCNC(=O)c1cc[n+](Cc2ccccc2)c(/C=N/O)c1 83.3%
Cc1ccc(NC(=O)c2cc(-c3ccc(C)o3)nc3ccccc23)nc1 67.9%
C=Cc1ccc(C(=O)N2CCCC(CCC(=O)N3CCN(c4ccccn4)CC3)C2)cc1 (stereo not drawn) 67%
Cc1ccccc1NC(=O)CN1C(=O)N/C(=C\c2cccn2-c2cccc(C(=O)O)c2)C1=O 82.2%
